One series concerns the target human P2Y12R. The conditions noted are these: human P2Y12R-transfected HEK cells; cited from earlier work.
The target of series [1] is T1, P2Y12R (Rattus norvegicus, UniProt Q9EPX4). The experiment in a line: in vitro autoradiography on rat brain sections using [18F]3. In kind it is binding. The procedure, abridged:
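Flash-frozen rat brain sections (10 μm) were prewashed 15 min in 50 mM Tris-HCl pH 7.4 and air-dried. They were then incubated 30 min with 18F tracer (0.1 MBq·mL–1) in 50 mM Tris-HCl/3% BSA pH 7.4, with or without P2Y12R inhibitor at 1 μM. Sections were washed twice for 1 min in cold 5 mM Tris-HCl (4 °C), dipped in ice-cold water and dried, then exposed to a phosphor screen for 10 min. Whole-brain ROI binding was expressed as % of no-inhibitor binding; n = 3.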

The format of series [2] is in vivo, Wistar rats. The conditions noted are these: for area under the curve, brain time–activity curve: 60 min scan; for area under the curve, brain time–activity curve / SUVmax brain: n = 2.
Series [3] deals with T1, P2Y12R. In kind it is in vivo, Wistar rats. A digest of the protocol:
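Male Wistar rats (12–15 weeks, 250–350 g) under isoflurane anesthesia; n = 4 per group. Both groups received tariquidar 15 mg/kg iv. The blocking group also received unlabeled test compound 5 mg/kg together with the tariquidar. The 18F tracer (10–25 MBq) was given iv via tail vein, followed immediately by a dynamic PET scan. Whole-brain ROI time–activity curves were expressed as SUV, mean ± standard deviation.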

For series [4] the following is noted: previously reported biodistribution data, 5 and 15 min post-injection; cited from earlier work.
For series [5] the following is noted: previously determined using the same method; cited from earlier work.
The mark [6] stands for this setting: baseline, after the initial perfusion peak, iv.
Where [7] appears, read: efflux transporter blocking with tariquidar.

Structures are written as SMILES. Like-named read-outs stand apart in the source and are kept apart here.

Results on 4 compounds are retold here after paper PMC8640995 (ACS Chemical Neuroscience, 2021).

T1 sequence (Q9EPX4 whole entry): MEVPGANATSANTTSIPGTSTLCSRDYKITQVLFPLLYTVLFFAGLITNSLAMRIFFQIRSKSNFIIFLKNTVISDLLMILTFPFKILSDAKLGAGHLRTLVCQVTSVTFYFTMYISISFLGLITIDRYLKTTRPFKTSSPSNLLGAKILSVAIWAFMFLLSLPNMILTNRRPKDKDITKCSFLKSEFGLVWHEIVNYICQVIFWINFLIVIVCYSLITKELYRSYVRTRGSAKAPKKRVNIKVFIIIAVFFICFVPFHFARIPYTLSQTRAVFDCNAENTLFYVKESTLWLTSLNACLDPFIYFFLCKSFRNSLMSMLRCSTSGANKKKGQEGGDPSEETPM

In general, Ki refers to a measure of affinity in units of concentration, obtained from inhibition or displacement. With `CCCc1cc2c(N3CCn4c(nnc4C(F)(F)F)C3)nc(OCCF)nc2s1` [compound 3, 2-(2-Fluoroethoxy)-6-propyl-4-(3-(trifluoromethyl)-5,6-dihydro-[1,2,4]triazolo[4,3-a]pyrazin-7(8H)-yl)thieno[2,3-d]pyrimidine], on human P2Y12R, the inhibitory constant (Ki) was 0.3 nM. The “blocking efficiency of [18F]3 binding” value at P2Y12R [1] (inhibitor co-incubated at 1 μM, n = 3) is reported as “about 70%”. In series [2] (rats, tariquidar blocking of P-glycoprotein and breast cancer resistance protein), the “efflux transporter substrate behavior” value is “strong substrate for efflux transporters”.

For `CCCc1cc2c(N3CCn4c(nnc4C(F)(F)F)C3)nc(OCC[18F])nc2s1` [[^18F]3, 2-(2-[^18F]Fluoroethoxy)-6-propyl-4-(3-(trifluoromethyl)-5,6-dihydro-[1,2,4]triazolo[4,3-a]pyrazin-7(8H)-yl)thieno[2,3-d]pyrimidine], the “area under the curve, whole brain time–activity curve” value amounted to 24.1 ± 0.5 at P2Y12R [3] (baseline: tariquidar + tracer, n = 4); 20.6 ± 0.7 on P2Y12R [3] (blocking: tariquidar + unlabeled 3 (5 mg/kg) and tracer, n = 4, p = 0.04). Moreover, the “selective and specific binding” value on P2Y12R [1] is given as “approximately 70%”. Further, the “area under the curve, brain time–activity curve” value in series [2] (baseline) is on record as 4.4 ± 0.1; in series [2] (setting [7]) it was 27.6 ± 1.1. For the same compound, the SUVmax brain in series [2] (setting [6]) came out at 0.2; in series [2] (efflux transporter blocking with tariquidar 15 mg/kg iv), 1.0.

With `CCOC(=O)c1cc(C#N)c(N2CC(N[11C](=O)NS(=O)(=O)c3ccc(Cl)s3)C2)nc1C` [[^11C]1, Ethyl 6-(3-(3-((5-Chlorothiophen-2-yl)sulfonyl)[^11C]ureido)azetidin-1-yl)-5-cyano-2-methylnicotinate], the “area under the curve, brain time–activity curve” value in series [2] (baseline) is reported as 3.8 ± 0.7; in series [2] (setting [7]), 5.2 ± 0.2. The SUVmax brain in series [2] (setting [6]) came to 0.1. Also, in series [4], the “%ID/g in rat brain” value was less than 0.1 %ID/g. Further, the “log D7.4” value in series [5] is on record as 1.93 ± 0.02.

For the compound `CCc1cc2c(N3CCN(C(=O)c4ccc(-c5ccccc5)cc4)CC3)nc(N3CCNC(=O)C3)nc2s1` [compound 2, 4-(4-(4-([1,1′-Biphenyl]-4-carbonyl)piperazin-1-yl)-6-ethylthieno[2,3-d]pyrimidin-2-yl)piperazin-2-one], the Ki on human P2Y12R is 9 nM.
